Measured values: paper PMC3346155 (Drug Design, Development and Therapy, 2012)
Entries after “also recorded” stand apart in the source; their conditions may differ. *1 amine or outer side, *2 acyl side, *3 side chain or, on linkers, in order; H or OH if unused. Where a SMILES comes first, the peptide text is derived from it. Side-chain parts run from the residue outwards. [ ]: non-standard residue; d: D form. The star is where a group is joined. Ethylenediamine = C(CN[*:2])N[*:1]; Hyp = O=C(O)[C@@H]1C[C@@H](O)CN1; Phg = N[C@H](C(=O)O)c1ccccc1; CO = O=C([*:1])[*:2]; Bn = c1ccc(C*)cc1

Experiments:
[1] = Blood glucose levels after a single subcutaneous dose in healthy volunteers; type: in vivo, human
Method in brief: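 Healthy males aged 18–40 received one s.c. dose (1–1200 μg) or placebo between 8 and 9 am, about 1 h after a light standardized meal. Blood glucose was measured by the central standard laboratory panel at these times: pre-breakfast before dosing; before and 60 min after a standard lunch on Day –1 and Day 1; 2 h post-dose; and 23 h post-dose on Day 2.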

[2] = compared with octreotide; cited from earlier work
human sst3 = details: cited from earlier work; for IC50: read-out: IC50, binding affinity to sst3, human sst3, mean ± SEM
human sst4 = details: read-out: IC50, binding affinity to sst4, mean ± SEM; cited from earlier work
[3] = test system: GHRH-stimulated GH secretion; assay: GHRH stimulation test, GH suppression in healthy volunteers; type: in vivo, human; details: for Emax, maximum GH reduction: value ± standard error
Method in brief: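 The GHRH stimulation test ran on Day –1 and Day 1. A 1 μg/kg GHRH bolus was given about 3 h after the s.c. dose. Plasma GH was sampled at −60 and 0 min and up to 120 min after GHRH, and measured by chemiluminescence assay (LLOQ 0.06 ng/mL).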

[4] = Safety and tolerability of a single subcutaneous dose in healthy volunteers; type: in vivo, human
Method in brief: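 Randomized, double-blind, placebo-controlled ascending single s.c. doses; cohorts had 4–8 active and 2 placebo subjects. Subjects were confined from about 36 h pre-dose until 48-h safety results were available, with follow-up over 7 days. AEs came from self-report, investigator questioning, examination or laboratory tests. Laboratory abnormalities counted as AEs only if symptomatic or treated. SAEs were recorded until 4 weeks after the trial. Laboratory tests were run centrally, with descriptive statistics.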

human sst2 = details: cited from earlier work; for IC50: read-out: IC50, binding affinity to sst2, human sst2, mean ± SEM
human sst5 = details: cited from earlier work; for IC50: read-out: IC50, binding affinity to sst5, human sst5, mean ± SEM
human sst1 = details: cited from earlier work; for IC50: read-out: IC50, binding affinity to sst1, human sst1, mean ± SEM
[5] = Plasma pharmacokinetics after a single subcutaneous dose in healthy volunteers; type: in vivo, human
Method in brief: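 Single s.c. dose in healthy males. Blood was drawn by venipuncture or forearm cannula up to 144 h post-dose and centrifuged to plasma. Drug was quantified by validated radioimmunoassay (LLOQ 0.03 ng/mL); values below the LLOQ were set to zero. Parameters came from non-compartmental analysis, reported as median (range) for tmax and mean ± SD otherwise. Dose proportionality was tested by a log-dose versus log-parameter linear model.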

[6] = single s.c. dose 1200 μg, n = 6
[7] = male, human, plasma, sc, 2.5 ug
[8] = male, human, plasma, sc, 100 ug
[9] = male, human, plasma, sc, 200 ug
[10] = male, human, plasma, sc, 300 ug
[11] = male, human, plasma, sc, 600 ug
[12] = male, human, plasma, sc, 1200 ug
[13] = single s.c. dose, across dose levels, healthy male volunteers

## NCCCC[C@@H]1NC(=O)[C@@H](Cc2c[nH]c3ccccc23)NC(=O)[C@H](c2ccccc2)NC(=O)[C@@H]2C[C@@H](OC(=O)NCCN)CN2C(=O)[C@H](Cc2ccccc2)NC(=O)[C@H](Cc2ccc(OCc3ccccc3)cc2)NC1=O [Pasireotide] (cyclo([Hyp]([CO-Ethylenediamine])[Phg][dW]KY(Bn)F))
[1]; all dose groups, twenty-three hours after the injection
  glucose values: normal for all groups
[1]; doses between 200 μg and 1200 μg, 2–6 hours after administration, resolved by 23 hours post-dosing
  blood glucose levels: Transient elevations in blood glucose levels
[1]; single s.c. dose 600 μg and 1200 μg, six hours after administration
  glucose levels: higher than those of placebo recipients
[2]
  metabolic stability: greater metabolic stability than octreotide
Human sst3; ratio versus octreotide
  higher binding affinity for sst3 compared with octreotide: 5 fold
Human sst4
  IC50: > 1000 nM
[3]; non-linear Emax model for GH AUC ratio versus Cavg
  Emax, maximum GH reduction: 0.99 ± 0.03
[3]; non-linear Emax model for GH AUC ratio versus dose
  Emax, maximum GH reduction: 1.00 ± 0.00
[3]; single pasireotide doses between 200 μg and 1200 μg s.c.
  GH suppression: 79%–96%
[3]; single s.c. dose 30–100 μg
  decrease in GH AUC2h: approximately 45%
[3]; single s.c. doses between 1 μg and 10 μg
  reduction in GH AUC2h: No reduction
[4]; observed in the 1200 μg dose group only, of a total of 12 AEs in the study
  AEs considered related to the study drug: eight
[4]; one subject, single s.c. dose 10 μg, 48 hours post-dose, normal range 23–300 U/L
  increased lipase level: 523 U/L
[4]; [6]
  subjects who experienced at least one AE: 6 subjects
  subjects who experienced nausea: five
[4]; single s.c. dose 1–1200 μg, any dose, healthy male volunteers
  deaths, serious adverse events, clinically significant changes in laboratory values, vital signs or ECG: no serious adverse events observed at any dose; also recorded: no reports of death, SAEs, or clinically significant changes in laboratory values, vital signs or ECG parameters
[4]; single s.c. dose 1–1200 μg, healthy male volunteers
  tolerability: generally well tolerated
[4]; single s.c. dose, tested range 1–1200 μg, healthy male volunteers
  maximum tolerable dose: not established within the tested range
Human sst2; ratio versus octreotide
  lower affinity for sst2 compared with octreotide: 2.6 times
Human sst2
  IC50: 1 ± 0.1 nM
Human sst5; ratio versus endogenous somatostatin
  higher binding affinity for sst5 than endogenous somatostatin: 2 fold
Human sst5; ratio versus octreotide
  higher binding affinity for sst5 compared with octreotide: 39 fold
Human sst5
  IC50: 0.16 ± 0.01 nM
Human sst1; ratio versus octreotide
  higher binding affinity for sst1 compared with octreotide: 30 fold
Human sst1
  IC50: 9.3 ± 0.1 nM
[5]; [7]
  AUC(0-t): 0.11 ± 0.09 ng·h/mL
  Cmax: 0.06 ± 0.01 ng/mL
  Tmax: 15 min
[5]; male, human, plasma, sc, 10 ug
  AUC(0-t): 0.66 ± 0.25 ng·h/mL
  Cmax: 0.24 ± 0.06 ng/mL
  Tmax: 15 min
  Vd/F: 38.1 L
[5]; male, human, plasma, sc, 30 ug
  AUC(0-t): 2.78 ± 1.02 ng·h/mL
  Cmax: 0.72 ± 0.17 ng/mL
  Tmax: 15 min
  Vd/F: 105 ± 5.7 L
  half-life: 444 ± 132 min
[5]; [8]
  AUC(0-inf): 9.59 ± 2.44 ng·h/mL
  AUC(0-t): 9.1 ± 2.37 ng·h/mL
  CL/F: 183 mL/min
  Cmax: 2.23 ± 0.45 ng/mL
  Tmax: 30 min
  Vd/F: 131 ± 41 L
[5]; [9]
  AUC(0-inf): 17.5 ± 3.82 ng·h/mL
  AUC(0-t): 16.8 ± 3.65 ng·h/mL
  CL/F: 198 mL/min
  Cmax: 3.73 ± 0.9 ng/mL
  Tmax: 22.8 min
  Vd/F: 162 ± 33.9 L
[5]; [10]
  AUC(0-inf): 27.1 ± 6.98 ng·h/mL
  AUC(0-t): 26 ± 6.87 ng·h/mL
  CL/F: 198 mL/min
  Cmax: 4.71 ± 1.79 ng/mL
  Tmax: 22.8 min
  Vd/F: 180 ± 44.3 L
[5]; [11]
  AUC(0-inf): 78.6 ± 12.3 ng·h/mL
  AUC(0-t): 75.6 ± 11.2 ng·h/mL
  CL/F: 130 mL/min
  Cmax: 15.6 ± 3.25 ng/mL
  Tmax: 30 min
  Vd/F: 464 ± 440 L
[5]; [12]
  AUC(0-inf): 93.6 ± 13.6 ng·h/mL
  AUC(0-t): 90.4 ± 13.2 ng·h/mL
  CL/F: 218 mL/min
  Cmax: 22.2 ± 5.53 ng/mL
  Tmax: 30 min
  Vd/F: 1190 ± 1570 L
  half-life: 546 ± 126 min
[5]; single s.c. dose, 600 μg and 1200 μg, healthy male volunteers
  partial AUC in the γ phase as contribution to total AUC∞: < 15%
[5]; [13]
  Tmax: 15 to 30 min
  t½,β (effective elimination half-life), mean: 420 to 660 min
[5]; single s.c. dose, low doses (10 μg), healthy male volunteers
  Vz/F, mean value: 40 L

## Lanreotide [reference compound]
Human sst3
  IC50: 14 ± 9 nM
Human sst4
  IC50: 230 ± 40 nM
Human sst2
  IC50: 0.54 ± 0.08 nM
Human sst5
  IC50: 17 ± 5 nM
Human sst1
  IC50: 180 ± 20 nM

## Octreotide [reference compound]
Human sst3
  IC50: 7.1 ± 1.4 nM
Human sst4
  IC50: > 1000 nM
Human sst2
  IC50: 0.38 ± 0.08 nM
Human sst5
  IC50: 6.3 ± 1 nM
Human sst1
  IC50: 280 ± 80 nM
